Experimental data published in ChEMBL document CHEMBL3112470, “Design and synthesis of N₁-aryl-benzimidazoles 2-substituted as novel HIV-1 non-nucleoside reverse transcriptase inhibitors” (Bioorg Med Chem, 2014).
The source made the active and inactive calls. The rule behind the calls is not given here.

Assays:
[1] = test system: Human immunodeficiency virus 2; assay: Antiviral activity against HIV-2 ROD; assay type: functional, organism-based; conditions: ISOLATE ROD
[2] = test system: Human immunodeficiency virus 1; assay: Antiviral activity against NNRTI-resistant HIV-1 RES056 harboring reverse transcriptase K103N/Y181C double mutant; assay type: functional, organism-based
In short: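 MT-4 cells were infected with virus at about 100 times the CCID50 per ml of cell suspension and mixed with serial compound dilutions. They were incubated 5 days at 37 °C, then viable cells were counted. EC50 is the concentration that reduces virus-induced cytopathic effect by 50%. Cytotoxicity was measured in parallel in MT-4 cells.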

[3] = Cytotoxicity against human MT4 cells assessed as cell viability; assay type: cell-based
In short: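 Uninfected MT-4 cells run in parallel with the antiviral assay. CC50 = concentration reducing MT-4 cell viability by 50%.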

[4] = Selectivity index, ratio of CC50 for human MT4 cells to EC50 for HIV-1 3B; assay type: toxicity, cell-based; conditions: read-out: Ratio CC50/EC50
In short: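 Calculated as CC50/EC50, both from MT-4 cells: CC50 from the parallel viability assay, EC50 from the 5-day HIV-1 IIIB cytopathicity assay.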

[5] = test system: Human immunodeficiency virus 1; assay: Antiviral activity against HIV-1 3B infected in human MT4 cells assessed as inhibition of virus-induced cytopathic effect after 5 days; assay type: functional, organism-based; conditions: Human immunodeficiency virus 1, 3B, MT4, 120 h
In short: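 MT-4 cells infected with HIV-1 IIIB at ~100 times the CCID50 per ml, mixed 1:1 with serial compound dilutions, incubated at 37 °C for 5 days. Viable cell number then determined. EC50 = concentration reducing virus-induced cytopathicity by 50%.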

[6] = target: Human immunodeficiency virus type 1 reverse transcriptase (Human immunodeficiency virus 1, UniProt Q72547); assay: Inhibition of GST-tagged recombinant wild type HIV-1 reverse transcriptase p66/p51 RNA-dependent DNA polymerase activity expressed in Escherichia coli JM109 using dTTP as substrate after 40 mins by spectrofluorometric analysis

Row | Compound | Activity [1] | Activity [2] | CC50 [3] [µM] | selectivity ratio [4] | EC50 [5] [µM] | IC50 [6] [µM]
1 | Cc1cc(C)cc(Cn2c(SCC(=O)Nc3ccccc3Cl)nc3ccccc32)c1 | inactive | inactive | 111 | 99 | 1.12 | 42.1
2 | Cc1cc(C)cc(S(=O)(=O)n2c(SCC(=O)Nc3ccc(S(N)(=O)=O)cc3Cl)nc3ccc(Cl)cc32)c1 | inactive | inactive | 23.4 | 38 | 0.62 | 3.04
3 | Cc1cc(C)cc(Cn2c(SCC(=O)Nc3ccc(S(N)(=O)=O)cc3Cl)nc3ccc(Cl)cc32)c1 | inactive | inactive | ≥ 18.6 | < 1 | ≥ 22.6 | 86.6
4 | Cc1cc(C)cc(S(=O)(=O)n2c(SCC(=O)Nc3ccccc3Cl)nc3ccc(Cl)cc32)c1 | inactive | inactive | 99.3 | 56 | 1.77 | 18.6
5 | Cc1cc(C)cc(Cn2c(=S)[nH]c3ccccc32)c1 | inactive | inactive | 5.74 | 4 | 1.3 | 27.2
6 | Cc1cc(C)cc(S(=O)(=O)n2c(SCC(=O)Nc3ccccc3Br)nc3ccccc32)c1 | inactive | inactive | – | ≥ 3930 | 0.06 | 0.18
7 | Cc1cc(C)cc(Cn2c(SCC(=O)Nc3ccc(S(C)(=O)=O)cc3Cl)nc3ccccc32)c1 | inactive | inactive | 106 | 196 | 0.54 | 1.93
8 | Cc1cc(C)cc(Cn2c(SCC(=O)Nc3ccc(C)cc3Cl)nc3ccccc32)c1 | inactive | inactive | 49.1 | 32.1 | 1.53 | 179
9 | Cc1cc(C)cc(S(=O)(=O)n2c(SCC(=O)Nc3ccc(S(C)(=O)=O)cc3Cl)nc3ccccc32)c1 | inactive | inactive | > 222 | > 5540 | 0.04 | 0.12
10 | COC(=O)c1ccc(NC(=O)CSc2nc3ccccc3n2S(=O)(=O)c2cc(C)cc(C)c2)c(Cl)c1 | inactive | inactive | 145 | 1320 | 0.11 | 162
11 | O=C1Nc2ccc(Cl)cc2[C@@](C#CC2CC2)(C(F)(F)F)O1 [EFAVIRENZ] | – | – | > 6.34 | – | 0.006 | –
12 | Cc1cc(C)cc(Cn2c(SCC(=O)Nc3ccccc3Br)nc3ccc(Cl)cc32)c1 | inactive | inactive | 174 | 5 | 32.5 | > 233
13 | Cc1cc(C)cc(S(=O)(=O)n2c(SCC(=O)Nc3ccc(S(C)(=O)=O)cc3Cl)nc3ccc(Cl)cc32)c1 | inactive | inactive | 3.59 | 7 | 0.5 | 2.61
14 | Cc1cc(C)cc(Cn2c(SCC(=O)Nc3ccc(C)cc3Cl)nc3ccc(Cl)cc32)c1 | inactive | inactive | 79.3 | < 1 | > 79.3 | > 248
15 | Cc1cc(C)cc(Cn2c(=S)[nH]c3ccc(Cl)cc32)c1 | inactive | inactive | – | 4 | – | –
16 | Cc1cc(C)cc(S(=O)(=O)n2c(=S)[nH]c3ccc(Cl)cc32)c1 | inactive | inactive | 93.1 | 1860 | 0.05 | 1.76
17 | Cc1cc(C)cc(Cn2c(SCC(=O)Nc3ccccc3Br)nc3ccccc32)c1 | inactive | inactive | ≥ 144 | ≥ 128 | 1.12 | 15

Row | Compound | Activity [1] | Activity [2] | CC50 [3] [µM] | selectivity ratio [4] | EC50 [5] [µM] | IC50 [6] [µM]
18 | Cc1ccnc2c1NC(=O)c1cccnc1N2C1CC1 [NEVIRAPINE] | – | – | > 15 | – | – | –
19 | COC(=O)c1ccc(NC(=O)CSc2nc3ccccc3n2Cc2cc(C)cc(C)c2)c(Cl)c1 | inactive | inactive | 191 | 32 | 6.03 | 40.3
20 | Cc1cc(C)cc(S(=O)(=O)n2c(SCC(=O)Nc3ccc(S(N)(=O)=O)cc3Cl)nc3ccccc32)c1 | inactive | inactive | 25.6 | 1280 | 0.02 | 18.5
21 | Cc1cc(C)cc(Cn2c(SCC(=O)Nc3ccc(S(N)(=O)=O)cc3Cl)nc3ccccc32)c1 | inactive | inactive | 111 | 530 | 0.21 | 1.02
22 | Cc1cc(C)cc(S(=O)(=O)n2c(SCC(=O)Nc3ccccc3Br)nc3ccc(Cl)cc32)c1 | inactive | inactive | 145 | 37 | 3.86 | 63.5
23 | Cc1cc(C)cc(S(=O)(=O)n2c(SCC(=O)Nc3ccccc3[N+](=O)[O-])nc3ccccc32)c1 | inactive | inactive | ≥ 26.1 | ≥ 652 | 0.04 | 100
24 | Cc1cc(C)cc(Cn2c(SCC(=O)Nc3ccc(S(C)(=O)=O)cc3Cl)nc3ccc(Cl)cc32)c1 | inactive | inactive | 88.8 | < 1 | > 88.8 | 70.5
25 | Cc1cc(C)cc(Cn2c(SCC(=O)Nc3ccccc3[N+](=O)[O-])nc3ccccc32)c1 | inactive | inactive | 194 | 184 | 1.05 | 3.91
26 | COC(=O)c1ccc(NC(=O)CSc2nc3ccc(Cl)cc3n2Cc2cc(C)cc(C)c2)c(Cl)c1 | inactive | inactive | 105 | < 1 | > 105 | > 227
27 | Cc1cc(C)cc(S(=O)(=O)n2c(=S)[nH]c3ccccc32)c1 | inactive | inactive | 41 | 455 | 0.09 | 1.35
28 | Cc1cc(C)cc(Cn2c(SCC(=O)Nc3ccccc3[N+](=O)[O-])nc3ccc(Cl)cc32)c1 | inactive | inactive | 131 | ≤ 5 | ≥ 26 | > 249
29 | Cc1cc(C)cc(S(=O)(=O)n2c(SCC(=O)Nc3ccc(C)cc3Cl)nc3ccc(Cl)cc32)c1 | inactive | inactive | > 234 | > 149 | 1.57 | 46.4
30 | Cc1cc(C)cc(S(=O)(=O)n2c(SCC(=O)Nc3ccccc3[N+](=O)[O-])nc3ccc(Cl)cc32)c1 | inactive | inactive | > 235 | > 182 | 1.3 | 37
31 | Cc1cc(C)cc(Cn2c(SCC(=O)Nc3ccccc3Cl)nc3ccc(Cl)cc32)c1 | inactive | inactive | 141 | 7 | 19.6 | > 255
32 | Cc1cc(C)cc(S(=O)(=O)n2c(SCC(=O)Nc3ccccc3Cl)nc3ccccc32)c1 | inactive | inactive | 107 | 1220 | 0.088 | 51.9
33 | COC(=O)c1ccc(NC(=O)CSc2nc3ccc(Cl)cc3n2S(=O)(=O)c2cc(C)cc(C)c2)c(Cl)c1 | inactive | inactive | ≥ 130 | ≥ 27 | 4.82 | 37.6
34 | Cc1cc(C)cc(S(=O)(=O)n2c(SCC(=O)Nc3ccc(C)cc3Cl)nc3ccccc32)c1 | inactive | inactive | 5.4 | 135 | 0.04 | 0.55
